Measurements as given in ChEMBL document CHEMBL1275590, “Novel arylimidamides for treatment of visceral leishmaniasis” (Antimicrob Agents Chemother, 2010).
pIC50: −log10 of the molar value. Active and inactive are the calls of the source.

Experiments:
[1] = Oral bioavailability in Swiss Webster mouse at 66 mg/kg by HPLC-MS/MS analysis; type: ADME, organism-based; details: in vivo
Outline: (§1)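 Male Swiss Webster mice (n = 3 per time point), single dose by oral gavage (sterile water solution) or tail-vein bolus i.v. (water diluted 1:1 with 2× saline, over ~10–20 s); dose volume 5 ml/kg. Terminal blood sampled from 5 min to 72 h postdose; plasma quantified by HPLC-MS/MS (positive-ion SRM). Noncompartmental analysis gave Cmax, Tmax, AUC0-∞, CL, Vss; bioavailability from p.o. versus i.v. exposure.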

[2] = Half life in human liver microsome by HPLC-MS/MS analysis in presence of 1 uM NADPH; type: ADME; details: liver microsomes
Outline: (§2)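 Pooled liver microsomes with NADPH. Substrate at final 0.1, 1.0 and 10 μM with 0.5% DMSO, incubated up to 60 min at 37°C. Reactions were stopped with 7:1 methanol-water containing 0.1% TFA and 30 nM internal standard. Remaining substrate was measured by HPLC-MS/MS, and t1/2 came from a one-phase exponential decay fit.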

[3] = Half life in mouse liver microsome by HPLC-MS/MS analysis in presence of 0.1 uM NADPH; type: ADME; details: liver microsomes
Outline: (§3)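 Pooled liver microsomes (human, mouse, rat) with NADPH. Substrate added from DMSO to final 0.1, 1.0 or 10 μM, with 0.5% (vol/vol) organic solvent. Incubated at 37°C for up to 60 min. Stopped with 2 volumes of 7:1 methanol-water containing 0.1% TFA and 30 nM internal standard, then centrifuged. Remaining substrate was measured by HPLC-MS/MS, and t1/2 was obtained by one-phase exponential decay fit (t1/2 = 0.693/k).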

[4] = test system: Mus musculus; assay: Renal toxicity in BALB/c mouse assessed as blood urea nitrogen level in serum at 25 mg/kg/day, po administered for five days (Rvb= 29 mg/dl); type: organism-based; design: route oral; details: in vivo
Outline: (§4)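 Female BALB/c mice (n = 5 per dose), dosed once daily for 5 consecutive days p.o. (20 ml/kg) or i.v. (10 ml/kg) with compound in sterile water, prepared fresh daily under yellow light. Vehicle controls n = 5 per route. Clinical observations, body weights, serum chemistry and hematology on day 6 before necropsy; histopathology of formalin-fixed tissues. Chemistry analysed by one-way ANOVA with Dunnett's posttest.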

[5] = test system: Mus musculus; assay: Renal toxicity in BALB/c mouse assessed as phosphorus level in serum at 20 mg/kg/day, iv administered for five days (Rvb= 6.1 mg/dl); type: organism-based; design: route intravenous; details: in vivo; outline: as §4
[6] = Half life in golden Syrian hamster liver microsomes by HPLC-MS/MS analysis in presence of 0.1 uM NADPH; type: ADME, Mesocricetus auratus, Microsome; outline: as §2
[7] = test system: Mus musculus; assay: Toxicity in BALB/c mouse assessed as liver necrosis at 150 mg/kg/day, po; type: organism-based; design: route oral; details: in vivo; outline: as §4
[8] = test system: Mus musculus; assay: AUC (0 to infinity) in Swiss Webster mouse at 16.5 mg/kg, po by HPLC-MS/MS analysis; type: ADME, organism-based, Plasma; design: time infinity, dose 16.5 mg/kg, route oral; details: in vivo
Outline: (§5)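 Male Swiss Webster mice, n = 3 per time point. For i.v., the compound was dissolved in sterile water, diluted 1:1 with 2× saline, and given as a tail-vein bolus over ~10–20 s. For p.o., it was given by gavage in sterile water. Dose volume was 5 ml/kg. Terminal plasma was taken from 5 min to 72 h and measured by HPLC-MS/MS (calibration 2.5–10,000 nM). Parameters came from noncompartmental analysis.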

[9] = test system: Leishmania donovani; assay: Antileishmanial activity against antimony resistant Leishmania donovani MC8-R infected in mouse J774 macrophage; type: functional, organism-based
[10] = test system: Mus musculus; assay: AUC (0 to infinity) in Swiss Webster mouse at 131 mg/kg, po by HPLC-MS/MS analysis; type: ADME, organism-based, Plasma; design: dose 131 mg/kg, route oral, time infinity; details: in vivo; outline: as §5
[11] = Half life in mouse liver microsome by HPLC-MS/MS analysis in presence of 1 uM NADPH; type: ADME; details: liver microsomes; outline: as §3
[12] = Half life in rat liver microsome by HPLC-MS/MS analysis in presence of 1 uM NADPH; type: ADME; details: liver microsomes; outline: as §3
[13] = Half life in golden Syrian hamster liver microsome by HPLC-MS/MS analysis in presence of 10 uM NADPH; type: ADME, Mesocricetus auratus; details: liver microsomes; outline: as §2
[14] = test system: Leishmania donovani; assay: Antileishmanial activity against antimony resistant Leishmania donovani MC4-R infected in mouse J774 macrophage; type: functional, organism-based
[15] = Half life in golden Syrian hamster liver microsome by HPLC-MS/MS analysis in presence of 1 uM NADPH; type: ADME, Mesocricetus auratus; details: liver microsomes; outline: as §2
[16] = test system: Leishmania major; assay: Antileishmanial activity against intracellular Leishmania major amastigotes; type: functional, organism-based
[17] = test system: Mus musculus; assay: Renal toxicity in BALB/c mouse assessed as blood urea nitrogen level in serum at 5 mg/kg/day, iv administered for five days (Rvb= 20 mg/dl); type: organism-based; design: route intravenous; details: in vivo; outline: as §4
[18] = Tmax in Swiss Webster mouse at 66 mg/kg, po by HPLC-MS/MS analysis; type: ADME, organism-based; design: dose 66 mg/kg, route oral; details: in vivo; outline: as §1
[19] = test system: Mus musculus; assay: Hepatotoxicity in BALB/c mouse assessed as ALT level in serum at 20 mg/kg/day, iv administered for five days (Rvb= 34 U/L); type: toxicity, organism-based; design: route intravenous; details: in vivo
[20] = test system: Mus musculus; assay: Hepatotoxicity in BALB/c mouse assessed as AST level in serum at 50 mg/kg/day, po administered for five days (Rvb= 70 U/L); type: toxicity, organism-based; design: route oral; details: in vivo
[21] = test system: Mus musculus; assay: Hepatotoxicity in BALB/c mouse assessed as alkaline phosphatase level in serum at 50 mg/kg/day, po administered for five days (Rvb= 129 U/L); type: toxicity, organism-based; design: route oral; details: in vivo
[22] = Induction of mutagenicity in Salmonella serovar Typhimurium TA 100 assessed as number of revertant colonies at 50 ug by Ames assay in presence of Aroclor 1254-induced rat liver S9 metabolic activation system; type: toxicity, subcellular, Salmonella enterica subsp. enterica serovar Typhimurium
Outline: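 Ames plate incorporation with S. Typhimurium TA98 and TA100, with or without Aroclor 1254-induced rat liver S9 (10% vol/vol). Compound was dissolved in sterile water and serially diluted to 1–500 μg/plate. Positive controls were 2-nitrofluorene and sodium azide without S9, and 2-aminoanthracene with S9; sterile water and DMSO served as vehicles. Revertant colonies and background lawn were scored. A mutagen was defined as a mean revertant count at least 2-fold over solvent control. Single experiment.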

[23] = test system: Mus musculus; assay: Toxicity in BALB/c mouse assessed as occurrence of tremor at 20 mg/kg/day, iv administered for five days measured on day 2; type: organism-based; design: route intravenous; details: in vivo; outline: as §4
[24] = test system: Leishmania donovani; assay: Antileishmanial activity against Leishmania donovani promastigotes in po dosed BALB/c mouse assessed as inhibition of liver parasitemia; type: functional, organism-based
Outline: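 Murine VL model in L. donovani-infected mice. Compounds were dissolved in water and given i.p. or p.o. once daily for 5 days (4 days for one i.p. regimen). Liver parasitemia was compared with untreated controls by unpaired Student's t test, P ≤ 0.05.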

[25] = test system: Mus musculus; assay: Hepatotoxicity in BALB/c mouse assessed as alkaline phosphatase level in serum at 30 mg/kg/day, iv administered for five days (Rvb= 134 U/L); type: toxicity, organism-based; design: route intravenous; details: in vivo
[26] = test system: Mus musculus; assay: Renal toxicity in BALB/c mouse assessed as phosphorus level in serum at 30 mg/kg/day, iv administered for five days (Rvb= 6.1 mg/dl); type: organism-based; design: route intravenous; details: in vivo; outline: as §4
[27] = Tmax in Swiss Webster mouse at 5 mg/kg, iv by HPLC-MS/MS analysis; type: ADME, organism-based; design: dose 5 mg/kg, route intravenous; details: in vivo; outline: as §1

Row | Compound | half-life [2] | half-life [3] | Activity [4] | Activity [5] | half-life [6] | pIC50 [9] | half-life [11] | half-life [12] | half-life [13] | pIC50 [14] | half-life [15] | pIC50 [16] | Activity [17] | Activity [19] | Activity [20] | Activity [21] | also measured
1 | CCOc1cc(NC(=N)c2ccccn2)ccc1-c1ccc(-c2ccc(NC(=N)c3ccccn3)cc2OCC)o1 | > 2 h | 0.25 h | 29 mg/dL | 7.3 mg/dL | 1.25 h | 6.80 | 0.783 h | > 2 h | > 2 h | 6.82 | > 2 h | 7.59 | 18 mg/dL | 57 U/L | 77 U/L | 130 U/L | bioavailability [1]: 9.3%; Activity [7]: Toxic; AUC [8]: 0.5 µM·h; AUC [10]: 30 µM·h; Tmax [18]: 2 h
2 | CC(C)Oc1cc(NC(=N)c2ccccn2)ccc1-c1ccc(-c2ccc(NC(=N)c3ccccn3)cc2OC(C)C)o1 | > 2 h | 0.433 h | 27 mg/dL | 6.5 mg/dL | 0.65 h | 7.19 | > 2 h | > 2 h | > 2 h | 7.12 | > 2 h | 7.85 | 19 mg/dL | 50 U/L | 90 U/L | 123 U/L | Activity [22]: 135; Activity [23]: Toxic; Activity [24]: Active; Activity [25]: 118 U/L; Activity [26]: 7.6 mg/dL; Tmax [27]: 5 min
